Assay results reported in ChEMBL document CHEMBL1221380, “Structure-activity relationships of mononuclear metal-thiosemicarbazone complexes endowed with potent antiplasmodial and antiamoebic activities” (Bioorg Med Chem, 2010).

Tested on: Plasmodium falciparum
Experiment: Antiplasmodial activity against Plasmodium falciparum W2 after 24 hrs by [3H]hypoxanthine incorporation assay
Assay type: functional, organism-based
Conditions: not given
Summary of the method: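 Chloroquine-resistant, mefloquine-sensitive W2 clone grown in human O+ erythrocytes in RPMI 1640 with 10% human plasma; 1–2% parasitemia, 2.5% hematocrit. Five concentrations in 4% DMSO in hypoxanthine-free RPMI, 24 h. [3H]-hypoxanthine uptake vs untreated wells; IC50 from triplicates, mefloquine standard.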

| SMILES | IC50 [µM] |
| --- | --- |
| OC(c1cc(C(F)(F)F)nc2c(C(F)(F)F)cccc12)C1CCCCN1 (centres undefined) [MEFLOQUINE] | 0.039 |
| CC1CCN(C(=S)N/N=C/c2ccco2)CC1 | 36.2 |
| S=C(N/N=C/c1ccco1)N1CCCCCC1 | 35.8 |

Results, then the molecule that gave them:

| IC50 [µM] | SMILES |
| --- | --- |
| 21.8 | CN(C(=S)N/N=C/c1ccco1)C1CCCCC1 |
| 20.3 | S=C(N/N=C/c1ccco1)NC1CCCCC1 |

Tested on: Entamoeba histolytica
Experiment: Antiamoebic activity against Entamoeba histolytica HM1:IMSS after 72 hrs by microplate method
Assay type: functional, organism-based
Conditions: HM-1:IMSS
Summary of the method: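 Trophozoites grown in TYI-S-33 medium; samples dissolved in DMSO then medium to 1 mg/mL, diluted to 0.1 mg/mL, twofold serial dilutions in plate; final DMSO ≤0.1%. 10^5 organisms/mL added, plate gassed with nitrogen 10 min, 37 °C for 72 h. OD at 490 nm; % inhibition vs log dose, linear regression for IC50. Triplicates, repeated thrice; metronidazole standard.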

| SMILES | IC50 [µM] |
| --- | --- |
| CC1CCN(C(=S)N/N=C/c2ccco2)CC1 | 8.02 |
| S=C(N/N=C/c1ccco1)N1CCCCCC1 | 12.1 |

Now from value to molecule:

| IC50 [µM] | SMILES |
| --- | --- |
| 9.07 | CN(C(=S)N/N=C/c1ccco1)C1CCCCC1 |
| 10.1 | S=C(N/N=C/c1ccco1)NC1CCCCC1 |

Tested on: not listed separately
Experiment: Cytotoxicity against BALB/c mouse splenocyte by [3H]thymidine incorporation assay
Assay type: cell-based
Conditions: not given
Summary of the method: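 Splenocytes (5 × 10^6 per well) in DMEM with 10% FCS and 50 µg/mL gentamycin; tested at 1.1, 3.3, 11, 33 and 100 µg/mL in triplicate with 3H-thymidine (1 µCi per well), 24 h, 37 °C, 5% CO2. Value is highest non-cytotoxic concentration, i.e. reducing incorporation by under 10% versus untreated.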

| SMILES | highest non-cytotoxic concentration [µg/mL] |
| --- | --- |
| CN(C(=S)N/N=C/c1ccco1)C1CCCCC1 | > 100 |
| S=C(N/N=C/c1ccco1)NC1CCCCC1 | 33 |
| CC1CCN(C(=S)N/N=C/c2ccco2)CC1 | 100 |
| S=C(N/N=C/c1ccco1)N1CCCCCC1 | > 100 |

Tested on: not listed separately
Experiment: Inhibition of beta-hematin formation after 18 hrs by microtiter plate assay
Assay type: functional
Conditions: not given

| SMILES | IC50 [µg/mL] |
| --- | --- |
| CCN(CC)CCCC(C)Nc1ccnc2cc(Cl)ccc12.O=P(O)(O)O.O=P(O)(O)O (centres undefined) [CHLOROQUINE PHOSPHATE] | 1.3 |
